Several values for one entry are separate records, joined by “and”; a condition that tells them apart may be missing. Equal values may be shown once. Read-outs that look alike come from different tables or passages of the source.
Key:
CYP3A4 = CYP3A4 (Homo sapiens, UniProt P08684); test: CYP phenotyping in human liver microsomes, ketoconazole; conditions: NADPH + Ketoconazole
[1] = mouse brain homogenate, 1 μM, corrected for dilution
CYP1A2 = target: T1, CYP1A2 (Homo sapiens, UniProt P05177); test: CYP phenotyping in human liver microsomes, furafylline; conditions: NADPH + Furafylline
T1 sequence (P05177 1-516): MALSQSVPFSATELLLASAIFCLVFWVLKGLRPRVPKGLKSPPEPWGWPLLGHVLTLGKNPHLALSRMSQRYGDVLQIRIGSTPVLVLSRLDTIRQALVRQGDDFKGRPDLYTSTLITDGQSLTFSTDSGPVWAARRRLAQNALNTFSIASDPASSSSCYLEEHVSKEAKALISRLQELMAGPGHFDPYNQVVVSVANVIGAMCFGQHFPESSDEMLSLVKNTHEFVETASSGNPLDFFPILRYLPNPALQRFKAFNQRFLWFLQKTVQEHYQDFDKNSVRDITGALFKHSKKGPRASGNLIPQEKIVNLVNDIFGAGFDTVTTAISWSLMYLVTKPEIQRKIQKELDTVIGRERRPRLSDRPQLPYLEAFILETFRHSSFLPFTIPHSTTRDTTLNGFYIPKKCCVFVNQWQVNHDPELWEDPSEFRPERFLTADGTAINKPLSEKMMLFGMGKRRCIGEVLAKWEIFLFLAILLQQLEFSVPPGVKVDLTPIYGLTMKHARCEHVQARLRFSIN

[2] = Solubility at pH 2, pH 7.4 and in FaSSIF; assay type: physicochemical; conditions: pH 7.4 (phosphate) buffer, room temperature overnight
mouse plasma = conditions: 1 μM
CYP2D6 = CYP2D6 (Homo sapiens, UniProt P10635); test: CYP phenotyping in human liver microsomes, quinidine; conditions: NADPH + Quinidine
[3] = tested on: human, mouse, rat, and dog liver microsomes; conditions: 10 μM, LC/MS/MS
Media solubility = assay type: physicochemical; conditions: media used in the cell-based assays, 10% FBS
CYP2C19 [4] = conditions: NADPH + N-3-B
CYP2C19 [5] = target: CYP2C19 (Homo sapiens, UniProt P33261); conditions: NADPH + N-3-B
[6] = Single-dose IV PK at 1 mg/kg; assay type: in vivo, FVB mice; conditions: IV 1 mg/kg, plasma
In short: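 Female FVB mice (~25 g) received 1 mg/kg by tail-vein injection in 10% DMSO in PEG400/water (1:1), 10% DMSO, or 10% ethanol in PEG400/water (1:1). Two mice per time point were killed by CO2 at 5 min and 0.25, 0.5, 1, 2, 4 and 6 h, and heparinized plasma was collected. After protein precipitation, samples were assayed by LC/MS/MS, and parameters came from noncompartmental sparse-sampling analysis.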

CYP2C9 = CYP2C9 (Homo sapiens, UniProt P11712); test: CYP phenotyping in human liver microsomes, sulfaphenazole; conditions: NADPH + Sulphaphenazol
[7] = tested on: PrP^Sc levels in ScN2a-cl3 cells; test: cells; assay type: cell-based, mouse
rat liver microsomes = test: Hepatic microsomal stability, rat; assay type: in vitro ADME; conditions: 1 μM
In short: (§1)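 Liver microsomes from mouse, rat or human (~0.5 mg/mL final) were incubated at 37°C with test compound at 1 μM final (0.6% ACN, 0.01% DMSO) in PBS pH 7.4 ± 0.05% PS80, with 1 mM NADPH or PBS.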

human liver microsomes [8] = conditions: for Measured Conc.: 60 min
[9] = cell-culture media with 10% FBS, 1 μM
[10] = Single-dose oral gavage PK at 10 mg/kg; assay type: in vivo, FVB mice; conditions: for AUClast / Cmax: mean ± SD, n = 2
In short: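 Female FVB mice (~25 g) were dosed at 10 mg/kg by oral gavage in 20% propylene glycol, 5% ethanol, 5% labrosol and 70% PEG400. Two mice per time point were killed by CO2 at 0.25, 0.5, 1, 2, 4, 6 and 24 h. Heparinized plasma and brain (diluted five-fold in water, homogenized) were assayed by LC/MS/MS.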

human liver microsomes [11] = test: Hepatic microsomal stability, human; assay type: in vitro ADME; conditions: 1 μM
In short: as §1

mouse liver microsomes = test: Hepatic microsomal stability, mouse; assay type: in vitro ADME; conditions: 1 μM
In short: as §1

human plasma = conditions: human plasma, 1 μM
[12] = reversible incubation condition, 1 μM, 60 min
[13] = irreversible incubation condition, maximum metabolism, NADPH/No Inhibitor
[14] = reversible incubation condition, maximum metabolism, NADPH/No Inhibitor

CYP3A4, sequence (P08684 whole entry): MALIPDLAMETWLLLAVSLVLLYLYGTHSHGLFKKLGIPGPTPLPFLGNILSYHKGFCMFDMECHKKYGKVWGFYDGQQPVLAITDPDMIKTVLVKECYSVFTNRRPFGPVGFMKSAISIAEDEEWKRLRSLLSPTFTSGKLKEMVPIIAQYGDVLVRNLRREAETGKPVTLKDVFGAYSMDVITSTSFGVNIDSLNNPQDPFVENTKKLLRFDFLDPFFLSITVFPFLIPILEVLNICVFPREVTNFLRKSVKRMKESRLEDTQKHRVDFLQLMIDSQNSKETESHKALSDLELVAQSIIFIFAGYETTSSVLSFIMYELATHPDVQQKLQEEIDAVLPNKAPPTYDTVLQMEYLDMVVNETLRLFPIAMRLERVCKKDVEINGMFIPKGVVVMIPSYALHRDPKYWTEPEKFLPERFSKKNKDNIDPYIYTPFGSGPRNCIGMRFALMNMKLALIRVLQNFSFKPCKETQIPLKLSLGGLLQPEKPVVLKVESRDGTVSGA
CYP2D6, sequence (P10635 whole entry): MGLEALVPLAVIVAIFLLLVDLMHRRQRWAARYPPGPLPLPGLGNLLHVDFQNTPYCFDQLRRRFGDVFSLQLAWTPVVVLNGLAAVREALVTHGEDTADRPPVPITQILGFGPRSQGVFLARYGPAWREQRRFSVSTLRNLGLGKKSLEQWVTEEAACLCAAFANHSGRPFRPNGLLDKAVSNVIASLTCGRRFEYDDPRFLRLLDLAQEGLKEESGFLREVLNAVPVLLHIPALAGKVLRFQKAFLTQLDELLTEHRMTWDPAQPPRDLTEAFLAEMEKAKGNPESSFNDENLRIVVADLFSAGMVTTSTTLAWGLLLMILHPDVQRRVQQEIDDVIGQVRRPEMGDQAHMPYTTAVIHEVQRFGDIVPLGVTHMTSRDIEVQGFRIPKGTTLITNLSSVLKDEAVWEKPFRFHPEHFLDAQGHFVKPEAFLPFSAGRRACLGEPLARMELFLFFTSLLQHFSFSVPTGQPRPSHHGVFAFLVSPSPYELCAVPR
CYP2C9, sequence (P11712 whole entry): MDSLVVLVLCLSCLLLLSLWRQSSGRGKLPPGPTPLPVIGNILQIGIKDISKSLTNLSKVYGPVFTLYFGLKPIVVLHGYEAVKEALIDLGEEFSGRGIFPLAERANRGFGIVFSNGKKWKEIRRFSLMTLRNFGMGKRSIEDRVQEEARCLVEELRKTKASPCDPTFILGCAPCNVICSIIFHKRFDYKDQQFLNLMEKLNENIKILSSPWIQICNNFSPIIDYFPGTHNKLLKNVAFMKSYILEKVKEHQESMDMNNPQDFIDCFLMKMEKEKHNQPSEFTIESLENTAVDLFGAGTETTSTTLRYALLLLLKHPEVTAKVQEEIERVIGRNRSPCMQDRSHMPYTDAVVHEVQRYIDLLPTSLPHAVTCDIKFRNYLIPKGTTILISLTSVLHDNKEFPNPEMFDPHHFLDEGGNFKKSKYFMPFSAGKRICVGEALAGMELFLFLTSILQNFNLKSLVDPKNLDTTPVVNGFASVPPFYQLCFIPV
CYP2C19 (Homo sapiens, UniProt P33261), sequence (P33261 whole entry): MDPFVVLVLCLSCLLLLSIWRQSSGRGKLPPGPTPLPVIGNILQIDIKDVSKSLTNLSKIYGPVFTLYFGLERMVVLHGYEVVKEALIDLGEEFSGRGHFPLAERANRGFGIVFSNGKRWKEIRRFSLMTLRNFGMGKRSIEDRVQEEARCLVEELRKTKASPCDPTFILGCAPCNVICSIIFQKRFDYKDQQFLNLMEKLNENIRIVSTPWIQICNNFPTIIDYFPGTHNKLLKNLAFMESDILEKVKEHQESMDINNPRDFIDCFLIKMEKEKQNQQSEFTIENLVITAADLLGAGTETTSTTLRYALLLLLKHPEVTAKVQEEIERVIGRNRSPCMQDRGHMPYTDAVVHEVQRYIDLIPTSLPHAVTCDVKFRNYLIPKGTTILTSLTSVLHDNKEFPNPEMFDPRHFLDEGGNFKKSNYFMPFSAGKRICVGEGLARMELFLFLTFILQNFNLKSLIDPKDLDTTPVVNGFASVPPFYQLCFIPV

Structure (SMILES): Cc1ccc(Nc2nc(-c3ccc(-c4ccccc4)cc3)cs2)nc1 [IND24]
- CYP? (involvement of CYP3A4) (CYP3A4): Unlikely (unlikely for values <5)
- Disappearance % (CYP3A4): 15%
- Disappearance % Δ (CYP3A4): 0 (−15) %
- Measured Conc. (CYP3A4; [12]): 0.557 µM
- Unbound (%) [1]: 8% and 8.20±0.35%
- Disappearance % (CYP1A2): 0 (−23) %
- Disappearance % Δ (CYP1A2): 0%
- Measured Conc. (CYP1A2; irreversible incubation condition, 1 μM, 60 min): 0.766 µM
- Solubility pH 7.4 [2]: <1 μM
- Unbound (%) (mouse plasma): 6.6% and 6.63±1.55%
- CYP? (involvement of CYP2D6) (CYP2D6): Unlikely (unlikely for values <5)
- Disappearance % (CYP2D6): 15%
- Disappearance % Δ (CYP2D6): 0 (−15) %
- Measured Conc. (CYP2D6; [12]): 0.555 µM
- Metabolites observed [3]: metabolites M1–M3 and M5 were observed in all of the microsomal assays while M4 was only observed in the dog liver microsomal incubation
- Solubility Media (Media solubility): >250 µM
- Disappearance % (CYP2C19 [4]): 18%
- Measured Conc. (CYP2C19 [4]; [12]): 0.537 µM
- CYP? (involvement of CYP2C19) (CYP2C19 [5]): Unlikely (unlikely for values <5)
- Disappearance % Δ (CYP2C19 [5]): 0 (−18) %
- tmax [6]: 4.98 min
- CL ([6]; female FVB mice): 15.3 mL/min/kg
- Vss ([6]; female FVB mice): 2.46 L/kg
- AUClast ([6]; mean ± SD, n = 2): 2.78 ± 1.09 µM·h
- Cmax ([6]; mean ± SD, n = 2): 2490 ± 2650 nM
- t1/2 ([6]; 1 mg/kg): 2.16 h
- CYP? (involvement of CYP2C9) (CYP2C9): Unlikely (unlikely for values <5)
- Disappearance % (CYP2C9): 14%
- Disappearance % Δ (CYP2C9): 0 (−14) %
- Measured Conc. (CYP2C9; [12]): 0.566 µM
- EC50 [7]: 1270 nM
- EC50 ([7]; read-out: EC50, unbound compound): 325 nM
- % remaining after a 60-min incubation (rat liver microsomes): 90%
- t1/2 (rat liver microsomes; NADPH): > 1 h
- Metabolism in HLM incubations (human liver microsomes [8]; 1 μM, human liver microsomes): very little metabolism
- Disappearance % (human liver microsomes [8]; [13]): 0 (−18) %
- Disappearance % Δ (human liver microsomes [8]; [13]): 0%
- Measured Conc. (human liver microsomes [8]; irreversible incubation condition, maximum metabolism, NADPH/No Inhibitor, 1 μM): 0.733 µM
- Measured Conc. (human liver microsomes [8]; irreversible incubation condition, negative control, No NADPH/No Inhibitor, 1 μM): 0.622 µM
- Disappearance % (human liver microsomes [8]; [14]): 0%
- Disappearance % Δ (human liver microsomes [8]; [14]): 0%
- Measured Conc. (human liver microsomes [8]; reversible incubation condition, maximum metabolism, NADPH/No Inhibitor, 1 μM): 0.655 µM
- Disappearance % (human liver microsomes [8]; reversible incubation condition, negative control, No NADPH/No Inhibitor): 0%
- Measured Conc. (human liver microsomes [8]; reversible incubation condition, negative control, No NADPH/No Inhibitor, 1 μM): 0.654 µM
- Unbound (%) [9]: 26% and 25.7±4.93%
- %F (absolute oral bioavailability) ([10]; PO 10 mg/kg vs IV 1 mg/kg, plasma): 40% and 40.3%
- tmax ([10]; PO 10 mg/kg, brain): 4 h
- AUClast ([10]; PO 10 mg/kg, brain): 29.1 ± 1.24 µM·h
- Cmax ([10]; PO 10 mg/kg, brain): 2450 ± 740 nM
- t1/2 ([10]; PO 10 mg/kg, plasma): 4.65 h
- tmax ([10]; PO 10 mg/kg, plasma): 2 h
- AUClast ([10]; PO 10 mg/kg, plasma): 11.2 ± 1.31 µM·h
- Cmax ([10]; PO 10 mg/kg, plasma): 1660 ± 110 nM
- % remaining after a 60-min incubation (human liver microsomes [11]): 105%
- t1/2 (human liver microsomes [11]; NADPH): > 1 h
- % remaining after a 60-min incubation (mouse liver microsomes): 89%
- t1/2 (mouse liver microsomes; NADPH): > 1 h
- Unbound (%) (human plasma): 4.9% and 4.91±1.03%
